Assay results from ChEMBL document CHEMBL4680173 (Eur J Med Chem, 2020).

Experiments:
SK-OV-3 [1] = assay: Induction of apoptosis in human SK-OV-3 cells assessed as viable cells at 10 uM incubated for 24 hrs by AnnexinV-FITC and propidium iodide staining based flow cytometry analysis (reference value: 96.03%); format: functional; conditions: read-out: Activity
SK-OV-3 [2] = assay: Induction of mitochondrial membrane potential loss in human SK-OV-3 cells at 10 uM measured after 24 hrs by JC-1 staining based flow cytometry analysis (reference value: 97.87%); format: functional
[3] = Toxicity in BALB/c nude mouse xenografted with human SK-OV-3 cells assessed as organ related toxicity on heart morphology at 10 mg/kg, iv once a week for 3 weeks by H and E staining-based fluorescence microscopy; format: organism-based; conditions: in vivo, 504 h
Method in brief: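 In the SK-OV-3 xenograft mice dosed iv weekly for three weeks, liver, heart, lung, kidney and spleen were collected at study end. Sections were dewaxed, stained with Harris haematoxylin then eosin-phloxine for 1 min, dehydrated, mounted, and examined by microscopy for tissue morphology.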

[4] = Toxicity in BALB/c nude mouse xenografted with human SK-OV-3 cells assessed as organ related toxicity on kidney morphology at 20 mg/kg, iv once a week for 3 weeks by H and E staining-based […]; conditions: in vivo, 504 h
[5] = Toxicity in BALB/c nude mouse xenografted with human SK-OV-3 cells assessed as body weight loss at 20 mg/kg, iv once a week for 3 weeks relative to irinotecan; format: organism-based; conditions: in vivo, 504 h
Method in brief: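 Five-week-old female BALB/c nude mice; 1.0×10^7 SK-OV-3 cells injected subcutaneously in the dorsal region. […] Tumour volume (AB²/2, calipers) and body weight recorded every other day; tumours weighed at end, inhibition rate calculated.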

With CCOP(=O)(OCC)C(Nc1ccc(CCCC(=O)OC2(CC)C(=O)OCc3c2cc2n(c3=O)Cc3c-2nc2ccc(OC(=O)N4CCC(N5CCCCC5)CC4)cc2c3CC)cc1)c1ccc(F)cc1 (stereo not given) the viability at 10 µM (SK-OV-3 [1]) was 64.3%, the Activity (SK-OV-3 [2]) was 61.59% and the Activity [3] was “Non-Toxic”. The Activity [4] was “Non-Toxic” and the Activity [5] was “Non-Toxic”.
